Source: ChEMBL document CHEMBL5247578, “Effective synthesis of benzimidazoles-imidazo[1,2-a]pyrazine conjugates: A comparative study of mono-and bis-benzimidazoles for antitumor activity” (Eur J Med Chem, 2019)

Assays:
[1] = tested on: EKVX; test: Antiproliferative activity against human EKVX cells assessed as cell growth at 0.000001 M incubated for 48 hrs by SRB assay relative to control; format: functional; settings: read-out: Activity
Outline: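 NCI-60 five-dose screen (10^-4 to 10^-8 M). Cells grown in RPMI 1640 with 5% FBS and 2 mM L-glutamine, plated at 5,000-40,000 cells/well and preincubated 24 h. Drug given from DMSO stock, then 48 h at 37 °C, 5% CO2. For adherent lines, cells fixed with cold TCA, SRB-stained and read at 515 nm. Percent growth taken against time-zero and untreated control.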

[2] = tested on: T47D; test: Antiproliferative activity against human T47D cells assessed as cell growth at 0.00000001 M incubated for 48 hrs by SRB assay relative to control; format: functional; settings: dose 10 nM, read-out: Activity
[3] = tested on: SF-539; test: Antiproliferative activity against human SF-539 cells assessed as cell growth at 0.00000001 M incubated for 48 hrs by SRB assay relative to control; format: functional; settings: dose 10 nM, read-out: Activity
[4] = tested on: PC-3; test: Antiproliferative activity against human PC-3 cells assessed as cell growth at 0.000001 M incubated for 48 hrs by SRB assay relative to control; format: functional; settings: read-out: Activity
[5] = tested on: SK-MEL-28; test: Antiproliferative activity against human SK-MEL-28 cells assessed as cell growth at 0.000001 M incubated for 48 hrs by SRB assay relative to control; format: functional; settings: read-out: Activity
[6] = tested on: SW-620; test: Growth inhibition against human SW620 cells incubated for 48 hrs by sulforhodamine B assay; format: functional
[7] = tested on: TK-10; test: Antiproliferative activity against human TK-10 cells assessed as cell growth at 0.00000001 M incubated for 48 hrs by SRB assay relative to control; format: functional; settings: dose 10 nM, read-out: Activity
[8] = tested on: UACC-257; test: Antiproliferative activity against human UACC-257 cells assessed as cell growth at 0.00000001 M incubated for 48 hrs by SRB assay relative to control; format: functional; settings: dose 10 nM, read-out: Activity
[9] = tested on: OVCAR-4; test: Antiproliferative activity against human OVCAR-4 cells assessed as cell growth at 0.00001 M incubated for 48 hrs by SRB assay relative to control; format: functional; settings: read-out: Activity
[10] = tested on: ACHN; test: Antiproliferative activity against human ACHN cells assessed as cell growth at 0.00000001 M incubated for 48 hrs by SRB assay relative to control; format: functional; settings: dose 10 nM, read-out: Activity
Outline: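 NCI-60 five-dose screen over 10^-4–10^-8 M (10-fold dilutions). Cells grown in RPMI 1640 with 5% FBS and 2 mM L-glutamine, seeded at 5,000–40,000 cells/well and preincubated 24 h. Drug from DMSO stock, 48 h at 37 °C, 5% CO2. Adherent cells TCA-fixed and stained with 0.4% SRB; A515 read. Percent growth = (Ti−Tz)/(C−Tz)×100, or (Ti−Tz)/Tz×100 when Ti<Tz.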

[11] = tested on: Malme-3M; test: Antiproliferative activity against human Malme-3M cells assessed as cell growth at 0.0001 M incubated for 48 hrs by SRB assay relative to control; format: functional; settings: read-out: Activity
[12] = tested on: HOP-62; test: Growth inhibition against human HOP-62 cells incubated for 48 hrs by sulforhodamine B assay; format: functional
[13] = tested on: Calf thymus DNA; test: Binding affinity to calf thymus DNA assessed as binding constant by Benesi-Hildebrand equation based UV-vis spectrophotometric method; format: nucleic-acid assay; settings: Bos taurus
[14] = tested on: MDA-MB-468; test: Antiproliferative activity against human MDA-MB-468 cells assessed as cell growth at 0.000001 M incubated for 48 hrs by SRB assay relative to control; format: functional; settings: read-out: Activity
[15] = tested on: HEK293; test: Cytotoxicity against human HEK293 cells assessed as reduction in cell viability at 0.0000001 M incubated for 48 hrs by MTT colorimetric assay relative to control; format: toxicity, cell-based; settings: hek293, 48 h, 0.1 µM, dose 100 nM
[16] = tested on: OVCAR-8; test: Antiproliferative activity against human OVCAR-8 cells assessed as cell growth inhibition by measuring lethal concentration incubated for 48 hrs by sulforhodamine B assay; format: functional; settings: read-out: LC50 (the source's name)
[17] = tested on: MDA-MB-435; test: Antiproliferative activity against human MDA-MB-435 cells assessed as cell growth at 0.00000001 M incubated for 48 hrs by SRB assay relative to control; format: functional; settings: dose 10 nM, read-out: Activity
[18] = tested on: PC-3; test: Antiproliferative activity against human PC-3 cells assessed as cell growth at 0.00001 M incubated for 48 hrs by SRB assay relative to control; format: functional; settings: read-out: Activity
[19] = tested on: SR; test: Antiproliferative activity against human SR cells assessed as cell growth inhibition by measuring lethal concentration incubated for 48 hrs by sulforhodamine B assay; format: functional; settings: read-out: LC50 (the source's name)
Outline: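 NCI-60 five-dose screen (10^-4 to 10^-8 M, 10-fold dilutions; DMSO stocks). Cells in RPMI 1640 with 5% FBS and 2 mM L-glutamine, preincubated 24 h, then exposed 48 h at 37 °C, 5% CO2. Fixed with cold TCA, stained with 0.4% SRB, absorbance read at 515 nm. Time-zero plates used as reference. LC50 taken from [(Ti-Tz)/Tz]×100 […].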

[20] = tested on: SK-MEL-28; test: Antiproliferative activity against human SK-MEL-28 cells assessed as cell growth at 0.00000001 M incubated for 48 hrs by SRB assay relative to control; format: functional; settings: dose 10 nM, read-out: Activity
[21] = tested on: SK-MEL-2; test: Antiproliferative activity against human SK-MEL-2 cells assessed as cell growth inhibition by measuring lethal concentration incubated for 48 hrs by sulforhodamine B assay; format: functional; settings: read-out: LC50 (the source's name)
[22] = tested on: SF-268; test: Antiproliferative activity against human SF-268 cells assessed as cell growth at 0.00000001 M incubated for 48 hrs by SRB assay relative to control; format: functional; settings: dose 10 nM, read-out: Activity
[23] = tested on: Hs-578T; test: Antiproliferative activity against human Hs-578T cells assessed as cell growth at 0.00001 M incubated for 48 hrs by SRB assay relative to control; format: functional; settings: read-out: Activity
Outline: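 NCI-60 five-dose mode, 10^-4 to 10^-8 M in 10-fold steps. RPMI 1640, 5% FBS, 2 mM L-glutamine; 24 h preincubation, then 48 h drug exposure at 37 °C. Stocks in DMSO at 400× the top concentration, diluted in medium with gentamicin. TCA fixation, SRB staining, absorbance at 515 nm. Percent growth from time-zero (Tz), control (C) and test (Ti) readings.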

[24] = tested on: HCT-15; test: Growth inhibition against human HCT-15 cells incubated for 48 hrs by sulforhodamine B assay; format: functional
[25] = tested on: SK-OV-3; test: Antiproliferative activity against human SK-OV-3 cells assessed as cell growth at 0.00001 M incubated for 48 hrs by SRB assay relative to control; format: functional; settings: read-out: Activity
[26] = tested on: SN12C; test: Antiproliferative activity against human SN12C cells assessed as cell growth at 0.0000001 M incubated for 48 hrs by SRB assay relative to control; format: functional; settings: dose 100 nM, read-out: Activity
[27] = tested on: HT-29; test: Antiproliferative activity against human HT-29 cells assessed as cell growth inhibition by measuring lethal concentration incubated for 48 hrs by sulforhodamine B assay; format: functional; settings: read-out: LC50 (the source's name)
[28] = tested on: SK-MEL-2; test: Antiproliferative activity against human SK-MEL-2 cells assessed as cell growth at 0.000001 M incubated for 48 hrs by SRB assay relative to control; format: functional; settings: read-out: Activity
[29] = tested on: CCRF-CEM; test: Antiproliferative activity against human CCRF-CEM cells assessed as cell growth inhibition by measuring lethal concentration incubated for 48 hrs by sulforhodamine B assay; format: functional; settings: read-out: LC50 (the source's name)
[30] = tested on: SF-268; test: Antiproliferative activity against human SF-268 cells assessed as cell growth at 0.0001 M incubated for 48 hrs by SRB assay relative to control; format: functional; settings: read-out: Activity

SMILES	growth at 1 µM [1] [%]	growth at 0.01 µM [2] [%]	growth at 0.01 µM [3] [%]	growth at 1 µM [4] [%]	growth at 1 µM [5] [%]	GI50 [6] [µM]	growth at 0.01 µM [7] [%]	growth at 0.01 µM [8] [%]	growth at 10 µM [9] [%]	growth at 0.01 µM [10] [%]	growth at 100 µM [11] [%]	GI50 [12] [µM]	Kb [13]	growth at 1 µM [14] [%]	Activity [15] [%]	CC50 [16] [µM]	growth at 0.01 µM [17] [%]	growth at 10 µM [18] [%]	CC50 [19] [µM]	growth at 0.01 µM [20] [%]	other results
c1ccc(Cn2cnc3ccc(-c4nc(-c5ccc6c(c5)ncn6C5CCCCC5)cn5ccnc45)cc32)cc1	76	86	88	75	87	3.4	84	101	1	96	23	2.13	3.18 10^4/M	89	13.6	> 100	91	-10	> 100	94	CC50 [21]: > 100 µM; growth at 0.01 µM [22]: 96%; growth at 10 µM [23]: 1%; GI50 [24]: 1.57 µM; growth at 10 µM [25]: -24%; growth at 0.1 µM [26]: 101%; CC50 [27]: > 100 µM; growth at 1 µM [28]: 90%; CC50 [29]: > 100 µM; growth at 100 µM [30]: 5%
COc1ccc(-c2cn3ccnc3c(-c3ccc4ncn(C5CCCCC5)c4c3)n2)cc1	73	85	87	37	58	0.734	88	100	35	93	49	1.09	3.34 10^4/M	47	14.79	> 100	92	5	> 100	94	CC50 [21]: > 100 µM; growth at 0.01 µM [22]: 96%; growth at 10 µM [23]: 6%; GI50 [24]: 0.722 µM; growth at 10 µM [25]: -5%; growth at 0.1 µM [26]: 100%; CC50 [27]: > 100 µM; growth at 1 µM [28]: 49%; CC50 [29]: > 100 µM; growth at 100 µM [30]: 29%
